Data on 95 molecules can be found in PubChem BioAssay AID540295 (The Scripps Research Institute Molecular Screening Center, 2011).

The structures appear in SMILES notation. About 1,700 (0.47%) of roughly 360,000 compounds were called active. The full list was thinned out, with actives kept by preference. Values without a mark were called inactive.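 The calls were made as follows: active = inhibition above its plate's cutoff, the mean of tested wells on that plate plus 3 SD (cut at about 29% in these data); inactive = the rest.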

As usually defined, the inhibition is the change of the read-out against control, counted positive when it falls.

Melanocortin receptor 4 (Homo sapiens), sequence (P32245 whole entry, looked up): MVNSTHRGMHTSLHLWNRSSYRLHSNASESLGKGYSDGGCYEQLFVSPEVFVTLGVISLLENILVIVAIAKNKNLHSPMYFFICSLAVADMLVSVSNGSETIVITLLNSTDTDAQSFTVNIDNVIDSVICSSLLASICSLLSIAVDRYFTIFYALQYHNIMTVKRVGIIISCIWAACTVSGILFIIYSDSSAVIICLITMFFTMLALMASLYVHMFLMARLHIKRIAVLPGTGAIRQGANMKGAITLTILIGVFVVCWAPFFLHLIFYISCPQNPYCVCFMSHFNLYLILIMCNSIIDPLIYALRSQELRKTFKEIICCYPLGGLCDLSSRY

The target in this assay is Melanocortin receptor 4 (Homo sapiens) (UniProt P32245). Nature of the assay: MC4R antagonists of cAMP signaling, primary screen, cell-based, TR-FRET, antagonist arm of biased-ligand search (AID 540295).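 Also: 0% = Melanotan II alone and 100% = Melanotan II plus saturating MCL0020.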 Particulars: MC4R-expressing cells, MTII-stimulated cAMP, LANCE TR-FRET; at 6.5 µM; active compounds read high. An outline of the steps:
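system = U2OS cells with stable human MC4R expression | also added = Melanotan II challenge after compound preincubation | dosing = one concentration, 6.5 µM nominal | incubation = compound 30 min, challenge 1 h, detection 1 h | measured by = TR-FRET with Eu-cAMP and labeled anti-cAMP, 671 nm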
Consider `Cc1csc(/N=C/N(C)C)c1C#N`, for which the inhibition is 1.05%.
As to `Cc1cc(=O)n2nc(N3CCCC(C(=O)N4CCN(C)CC4)C3)sc2n1` (stereo not given), the inhibition was 0.44%.
As for `O=C1C=CC(=O)N1c1ccc(N2CCCCC2)cc1`, the inhibition was 43.8% (active).
Turning to `COc1ccccc1NC(=O)/C=C/C(N)=O`, the inhibition was 21%.
For `CC[C@@H]1Cc2cc(O)ccc2C2=C1c1ccc(O)cc1C[C@H]2CC` the value was 10.4%; for `CCN(CC(=O)NCCCN1CCOCC1)S(=O)(=O)c1cc(Cl)ccc1Cl`, 30.2% (active).
For `O=C(CN1C(=O)NC2(CCCC2)C1=O)Nc1cc(C(F)(F)F)ccc1N1CCOCC1`, the inhibition was 2.08%.
Consider `COc1ccc(CCN=C2SCC(=O)N2C)cc1OC`, for which the inhibition is 10.4%.
Take `O=C(NCc1ccccc1)C1=C[C@@H](C2CCCCC2)C[C@@H](OCc2ccc(CO)cc2)O1`: the inhibition was 4.66%.
Consider `COc1ccc(CCNC(=O)CSCc2ccc(Br)cc2)cc1OC`, for which the inhibition was 1.08%.
In the case of `Cc1nnc(N/N=C/C2CC=CCC2)[nH]c1=O` (stereo not given) it was 33.9% (active); in that of `Cc1cc(C)cc(Oc2c(C(F)(F)F)oc3cc(OCC(=O)O)ccc3c2=O)c1`, -2.27%.
As for `Cc1c(Cl)cccc1NC(=O)[C@@]1(CC(=O)O)CC(/C=C/c2ccccc2)=NO1`, the inhibition was 38.9% (active).
For `CN(C)S(=O)(=O)c1ccc(NC(=O)COC(=O)Cn2[nH]c(=O)c3ccccc3c2=O)cc1` the value was 9.38%; for `CCOC(=O)C1(Cc2ccccc2C(F)(F)F)CCN(C(=O)c2cc(C)n(C)n2)CC1`, 5.76%; for `CN(CC(=O)NNC(=O)CNC(=O)c1ccccc1Cl)S(=O)(=O)c1ccc(Cl)cc1`, 2.86%.
Take `Cc1cccc(CS(=O)(=O)c2ncc(Cl)c(C(=O)Nc3ccc(F)cc3)n2)c1`: the inhibition is 12.4%.
For `CCCCC1N2CC3([N+](=O)[O-])CN1CC([N+](=O)[O-])(C2)C3(C)C` (stereo not given) the value was 1.22%; for `CCc1nc2c(OCCOc3ccccc3)cccn2c1N(C)C(=O)c1cccs1`, -6.4%.
For `CCOCCCNC(=O)c1cc2c(=O)n3ccccc3nc2s1` the value was -4.33%; for `Cc1nc(N2CCN(c3ccccn3)CC2)c2c(C)c(C(=O)Nc3ccc(F)c(Cl)c3)sc2n1`, 5.05%; for `Cc1ccccc1SCC(=O)OCC(=O)N1CC(=O)Nc2ccccc21`, 0.86%.
As for `CCCC(C(=O)n1nc(C)cc1C)C(NS(=O)(=O)c1ccc(C)cc1)c1ccccc1` (stereo not given), the inhibition was 34.4% (active).
For `O=C(OCc1ccc([N+](=O)[O-])cc1)C1CC(=O)N(Cc2ccccc2Cl)C1` (stereo not given) the value was 7.18%; for `CCCc1nc2oc3c(OCC)ncnc3c2c2c1COC(C)(C)C2`, 2.51%; for `Cc1ccc(NC(=O)C2CC2c2ccccc2)cc1` (stereo not given), 0.14%.
In the case of `CN(c1ccccc1)S(=O)(=O)c1ccc(NC(=O)COc2ccccc2)cc1` it was -6.55%; in that of `NC1=NC2(CCCCC2)N(c2ccc(F)cc2F)C(N)=N1`, 1.15%; in that of `COC(=O)[C@H](Cc1ccccc1)NC(=O)[C@@H]1C[C@H]1[C@@H](NC(=O)OCc1ccccc1)c1ccccc1`, 29.7% (active).
For the molecule `Cn1cccc1C(=O)OCC(=O)c1ccc(Br)s1`, the inhibition was 4.25%.
For `COC(=O)C1=C(C)N(C)C(=O)NC1c1ccc([N+](=O)[O-])o1` (stereo not given) the value was -8.39%; for `Cc1ccc(Sc2cc(C(=O)c3ccccc3C(=O)O)ccc2[N+](=O)[O-])cc1`, -7.09%.
Turning to `COC(=O)c1ccc(COC(=O)c2cnc(Cl)c(Cl)c2)cc1`, the inhibition was 21.5%.
In the case of `COc1cccc(-c2cc(NC(C)=O)c3ncc(-c4cccc(C(C)=O)c4)n3c2)c1`, the inhibition is 8.07%.
`Cc1ccc(C)c(NC2=NCC(=O)N2c2ccc3c(c2)OCCO3)c1`: the inhibition is -2.27%.
Take `NCCCNC(=S)NCCCN(Cc1ccc(Cl)cc1)c1ccc(Br)cn1`: the inhibition was 3.71%.
In the case of `CCCc1cc(=O)[nH]c(SCC(=O)Nc2ccc(C(=O)Nc3ccccc3OC)cc2)n1` it was 10.3%; in that of `Cc1ccc(C)c(N2CCN(C(=O)CCc3nc(-c4cccc(C(F)(F)F)c4)no3)CC2)c1`, -2.59%.
Regarding `CCOC(=O)C1=CN(Cc2ccc(Br)cc2)S(=O)(=O)NC1C` (stereo not given), the inhibition was 1.79%.
Take `CCOc1ccc(OCC(=O)Nc2c3c(nn2C(C)(C)C)CS(=O)(=O)C3)cc1`: the inhibition is 1.77%.
In the case of `CC(CCc1ccccc1)NC(=O)c1cnc(Cl)c(Cl)c1` (stereo not given) it was 9.38%.
As for `CCOC(=O)c1c(NC(=O)CCl)sc(C(=O)N(CC)CC)c1C`, the inhibition was 32.6% (active).
Regarding `Cc1oc2cc(Br)c(O)c(Br)c2c1C(=O)c1ccccc1`, the inhibition is 0.99%.
As for `O=[N+]([O-])/C=C/c1ccc2c(ccn2Cc2ccccc2)c1`, the inhibition is 46.2% (active).
Take `O=C(Nc1ccc(S(=O)(=O)Nc2nccs2)cc1)c1cccc(S(=O)(=O)N2CCOCC2)c1`: the inhibition is 13.1%.
Take `CC1=NN(C(C)C)C(=O)C1`: the inhibition was 6.17%.
For `COc1cc(OC)cc(-c2sc3ccc(OC)cc3c2-c2ccc3cc[nH]c3c2)c1`, the inhibition was 13%.
For `CCOC(=O)c1c(NC(=O)COC(=O)c2ccc(S(=O)(=O)C(F)F)cc2)sc(C(=O)N(C)C)c1C` the value was 8.14%.
Consider `Cc1ccc(NC(=O)C(C)OC(=O)Cc2c[nH]c3ccccc23)cc1S(=O)(=O)N1CCOCC1` (stereo not given), for which the inhibition was 28.7% (active).
For `CC(=O)Nc1ccc(Sc2ccccc2C(=O)N2CCCC2)cn1` the value was 32% (active); for `COC(=O)[C@@H](Cc1ccccc1)NC(=O)NCCc1ccccc1`, 23.7%; for `Cc1c(CCC(=O)O)c(=O)oc2c(C)c(OCc3ccccc3Cl)ccc12`, 17.1%.
For `O=C(c1cnc(Cl)c(Cl)c1)N1CCN(S(=O)(=O)c2ccc(F)cc2)CC1` the value was 19.3%; for `CCOc1ccc(-c2nc(N)ncc2-c2ccccc2OC)c(O)c1`, -2.31%.
In the case of `Cn1cccc1C1(C(F)(F)F)NCCNC1=O` (stereo not given) it was 1.67%; in that of `CCc1nc2ccc(C(=O)N3CCC(O)(Cc4ccccc4)CC3)cn2c1N(C)C(=O)Cc1ccccc1`, 9.63%; in that of `CCCC(NC(=O)c1ccccc1)c1nc2ccccc2n1Cc1ccc(C(=O)OC)o1` (stereo not given), -3.45%.
Turning to `CSc1nnc(NC(=O)c2nc(S(=O)(=O)Cc3ccc(C)cc3)ncc2Cl)s1`, the inhibition was 44.6% (active).
In the case of `Cc1ccc(C)c(NC(CC(=O)c2ccccc2)C(=O)OCC(=O)c2cccs2)c1` (stereo not given) it was -0.53%; in that of `Cc1cc(C)c2nc(-c3cccnc3)cc(C(=O)Nc3ccc(S(=O)(=O)Nc4onc(C)c4C)cc3)c2c1`, 19.9%; in that of `COc1ccc2oc(N)c(C=O)c(=O)c2c1`, 37.6% (active).
For the molecule `COc1ccc(OC)c(S(=O)(=O)Nc2c(C)nn(C)c2C)c1`, the inhibition is -0.88%.
In the case of `COc1ccc2oc(=O)cc(CN3CCOCC3)c2c1` it was 5.75%; in that of `Cc1cc(-c2csc(N)n2)c(C)n1-c1ccccc1`, 4%; in that of `COc1ccc(CCCNC(=O)C2Cc3c(-c4cccc(C(N)=O)c4)ccnc3O2)cc1` (stereo not given), 2.69%.
Consider `O=C(N[C@@H](Cc1ccccc1)C(=O)OCc1ccccc1)c1nc[nH]c1C(=O)N[C@@H](Cc1ccccc1)C(=O)OCc1ccccc1`, for which the inhibition is 10.8%.
On to `O=C(CSc1nc2ccc(Nc3nc(N4CCOCC4)nc(N4CCOCC4)n3)cc2s1)NCc1ccco1`, for which the inhibition is 29.5% (active).
Take `COC(=O)c1ccccc1NC(=O)Cc1ccccc1OC`: the inhibition is 18.4%.
In the case of `CCCOc1ccc(F)cc1-c1cc(C(=O)Nc2ccc(F)c(Cl)c2)[nH]n1` it was 3.21%; in that of `COC(=O)c1c(NC(=O)CCN2CCOCC2)sc2c1CCCC2`, -12.7%.
In the case of `CCc1nnc(NC(=O)[C@@H](NC(=O)c2cccc(C)c2)C(C)C)s1` it was 2.22%; in that of `CCOC(=O)c1c(C)oc2cc(Sc3ccccc3)c(O)c(O)c12`, 6.42%; in that of `N#Cc1c(-c2cccs2)nc(SCC(=O)c2ccc(Br)cc2)[nH]c1=O`, 39.6% (active).
Turning to `CCCCOC(=O)CNc1nnc(SCC(=O)OCC)[nH]c1=O`, the inhibition is 60.6% (active).
For `CC(NC(=O)COc1ccccc1)C(=O)NC1=NCCS1` (stereo not given) the value was 0.52%.
In the case of `Cc1ccc(NC(=O)CCNC(=O)c2ccc([N+](=O)[O-])cc2)cc1S(=O)(=O)N1CCOCC1` it was -2.86%; in that of `O=C(Nc1nnc(Cc2ccc(Cl)cc2)s1)c1cccnc1`, 33.8% (active); in that of `COC(=O)c1cc(NC(=O)c2cc(C(C)(C)C)nn2Cc2cccc(C)c2)ccc1N1CCOCC1`, 4.17%.
As for `CCc1nn(CCCC(=O)Nc2ccc(C)cc2C)c(=O)c2cc3occc3n12`, the inhibition was -1.71%.
For `C/C(=N\OCC(=O)Nc1ccc(Br)cc1)c1cccs1` the value was -1.35%; for `CCC1(C)Cc2c(sc3[nH]c(=S)n(Cc4ccccc4)c(=O)c23)CO1` (stereo not given), 3.15%.
In the case of `Cc1ccc(S(=O)(=O)CCC(=O)OCC(=O)N(C)Cc2ccccc2)cc1` it was 33.6% (active).
With `O=[N+]([O-])c1ccc(Oc2ccc(F)cc2Br)c2ccncc12`, the inhibition is 2.28%.
For `COc1ccc(N2C(=O)CC(N3CCC(C(N)=O)CC3)C2=O)cc1` (stereo not given) the value was 5.05%; for `O=C1/C(=C\c2ccc([N+](=O)[O-])cc2)CS(=O)(=O)C/C1=C/c1ccc([N+](=O)[O-])cc1`, 34.6% (active).
In the case of `C=CCn1c2ccccc2c2nnc(SCc3[nH]c(=O)[nH]c3C(=O)CCCCC(=O)OCC)nc21` it was -12.2%; in that of `Cc1ccc(OCC(=O)Nc2cccc3c2CCCC3)cc1C`, 5.28%; in that of `COc1ccc(NC(=O)CN2C(=O)NC(C)(c3ccccc3)C2=O)cn1` (stereo not given), -0.87%.
As for `O=C(NCCc1c[nH]c2ccccc12)c1cc2ccccc2oc1=O`, the inhibition is -0.76%.
In the case of `Cc1ccc2c(cnn2C(=O)CCC(=O)NC2CCCC2)c1` it was -3.58%; in that of `CCN1CCN(c2nc(Nc3cc(OC)ccc3OC)nc(Nc3cc(OC)ccc3OC)n2)CC1`, 12.3%; in that of `COc1ccc(S(=O)(=O)N2CCSCC2)cc1`, 2.98%.
As to `COc1ccc(C(C[N+](=O)[O-])n2nc(C)cc2C)cc1` (stereo not given), the inhibition is 46.6% (active).
In the case of `CN(C)CCN1CCN(c2cc(-c3cccc(Cl)c3)nc3ccnn23)CC1` it was 3.3%; in that of `Cc1cc(=O)oc2c3c(cc(OCC(=O)NCC(O)c4ccccc4)c12)OC(C)(C)CC3` (stereo not given), 14.2%.
